Source: ChEMBL document CHEMBL1926577, “Novel 1,3,4-heterodiazole analogues: synthesis and in-vitro antitumor activity” (2012)

How the values were obtained:
Assay type in all cases: functional
[1] = Growth inhibition of human ovarian cancer cells after 48 hrs by coulter counter method; settings: Cancer cell lines
Procedure, shortened: (§1)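 NCI 60-line panel cells. Compound is dissolved in DMSO and diluted in phosphate-buffered saline, with final DMSO below 1%. It is added in duplicate wells to cultures at 6 × 10⁴ cells/ml and held at 37 °C, 5% CO₂, humidified, for 48 h. Cells are diluted 10-fold in saline, counted by Coulter counter and dilution-corrected. Vehicle controls contain PBS plus DMSO.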

[2] = Growth inhibition of human renal cancer cells after 48 hrs by coulter counter method; settings: Cancer cell lines; procedure, shortened: as §1
[3] = Growth inhibition of human prostate cancer cells after 48 hrs by coulter counter method; settings: Cancer cell lines; procedure, shortened: as §1
[4] = Growth inhibition of human breast cancer cells after 48 hrs by coulter counter method; settings: Cancer cell lines; procedure, shortened: as §1
[5] = Growth inhibition of human leukemia cells after 48 hrs by coulter counter method; settings: Leukemia cell; procedure, shortened: as §1
NSCLC = test: Growth inhibition of human NSCLC cells after 48 hrs by coulter counter method; procedure, shortened: as §1
[6] = Growth inhibition of human colon cancer cells after 48 hrs by coulter counter method; settings: Cancer cell lines; procedure, shortened: as §1
[7] = Growth inhibition of human CNS cancer cells after 48 hrs by coulter counter method; settings: Cancer cell lines; procedure, shortened: as §1
Melanoma cell = test: Growth inhibition of human Melanoma cells after 48 hrs by coulter counter method; procedure, shortened: as §1
[8] = read-out: LC50 (the source's name)

Work on `O=c1[nH]cc(F)c(=O)[nH]1` [FLUOROURACIL] yielded a GI50 [1] of 61.4 µM, a TGI [1] of over 100 µM and a GI50 [2] of 45.6 µM. It also gave a TGI [2] of over 100 µM, a CC50 [2, 8] of over 100 µM and a GI50 [3] of 22.7 µM. For the same molecule, the TGI [3] was over 100 µM, the GI50 [4] was 76.4 µM and the TGI [4] was over 100 µM. It also gave a CC50 [4, 8] of over 100 µM, a TGI [5] of over 100 µM and a CC50 [5, 8] of over 100 µM. It also gave a GI50 (NSCLC) of over 100 µM, a TGI (NSCLC) of over 100 µM and a CC50 (NSCLC; [8]) of over 100 µM. For the same molecule, the GI50 [6] was 8.4 µM, the TGI [6] was over 100 µM and the TGI [7] was over 100 µM. For the same molecule, the CC50 [7, 8] was over 100 µM and the TGI (Melanoma cell) was over 100 µM.
